Data: ChEMBL document CHEMBL4689842, “EUbOPEN Chemogenomics Library wave 1” (2021)

How the values were obtained:
[1] = system: Fibroblast; experiment: Incucyte cell viability with human fibroblast; type: toxicity, cell-based; conditions: 10 µM, compound concentration 10 uM; also: filed as whole numbers so only -1 and 0 and 1 occur
[2] = system: U2OS; experiment: Multiplex assay against U2OS; type: toxicity, cell-based; conditions: human
Method in brief: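 Hoechst33342, BioTracker Green Microtubule Cytoskeleton Dye, MitoTracker Red and Annexin V Alexa Fluor 680 were added to live cells at seeding, and imaging on a CQ1 microscope at 37°C and 5% CO2 followed compound addition. Gating by CellPathfinder machine learning separated cells into Hoechst high-intensity objects or normal cells, then normal cells into healthy, pyknosed or fragmented nuclei, then pyknosed cells into mitotic or apoptotic. Per cents of healthy-nucleus cells are reported for the tubulin, mitochondrial-mass and membrane-permeability phenotypes.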

[3] = 12 h, 1 µM, compound concentration 1 uM, replicate 1
[4] = 12 h, 1 µM, compound concentration 1 uM, replicate 2
[5] = 12 h, 10 µM, compound concentration 10 uM, replicate 1
[6] = 12 h, 10 µM, compound concentration 10 uM, replicate 2
[7] = 24 h, 1 µM, compound concentration 1 uM, replicate 1
[8] = 24 h, 1 µM, compound concentration 1 uM, replicate 2
[9] = 24 h, 10 µM, compound concentration 10 uM, replicate 1
[10] = 24 h, 10 µM, compound concentration 10 uM, replicate 2
[11] = 48 h, 1 µM, compound concentration 1 uM, replicate 1
[12] = 48 h, 1 µM, compound concentration 1 uM, replicate 2
[13] = 48 h, 10 µM, compound concentration 10 uM, replicate 1
[14] = 48 h, 10 µM, compound concentration 10 uM, replicate 2

## CCC(=O)O[C@]1(C(=O)SCF)[C@H](C)C[C@H]2[C@@H]3C[C@H](F)C4=CC(=O)C=C[C@]4(C)[C@@]3(F)[C@@H](O)C[C@@]21C [FLUTICASONE PROPIONATE]
[1]; 0 h, replicate number 1, timepoint 0 hours
  Growth Rate: 0
[1]; 6 h, replicate number 1, timepoint 6 hours
  Growth Rate: 1
[1]; 18 h, replicate number 1, timepoint 18 hours
  Growth Rate: 1
[1]; 24 h, replicate number 1, timepoint 24 hours
  Growth Rate: 1
[2]; [3]
  Population Apoptotic (%): 35%
  Population Fragmented Nuclei (%): 8%
  Population Healthy Nuclei (%): 81%
  Population Hoechst High Intensity Objects (%): 5%
  Population Membrane Permeable-Phenotype (%): 7%
  Population Mitochondria Different-Phenotype (%): 7%
  Population Mitotic Cells (%): 64%
  Population Normal (%): 94%
  Population Pyknosed Nuclei (%): 9%
  Population Tubulin-Different-Phenotype (%): 10%
  Total Cell Count: 182
[2]; [4]
  Population Apoptotic (%): 71%
  Population Fragmented Nuclei (%): 4%
  Population Healthy Nuclei (%): 78%
  Population Hoechst High Intensity Objects (%): 12%
  Population Membrane Permeable-Phenotype (%): 3%
  Population Mitochondria Different-Phenotype (%): 9%
  Population Mitotic Cells (%): 28%
  Population Normal (%): 87%
  Population Pyknosed Nuclei (%): 16%
  Population Tubulin-Different-Phenotype (%): 9%
  Total Cell Count: 68
[2]; [5]
  Population Apoptotic (%): 53%
  Population Fragmented Nuclei (%): 14%
  Population Healthy Nuclei (%): 72%
  Population Hoechst High Intensity Objects (%): 9%
  Population Membrane Permeable-Phenotype (%): 22%
  Population Mitochondria Different-Phenotype (%): 47%
  Population Mitotic Cells (%): 46%
  Population Normal (%): 90%
  Population Pyknosed Nuclei (%): 13%
  Population Tubulin-Different-Phenotype (%): 48%
  Total Cell Count: 155
[2]; [6]
  Population Apoptotic (%): 28%
  Population Fragmented Nuclei (%): 8%
  Population Healthy Nuclei (%): 81%
  Population Hoechst High Intensity Objects (%): 8%
  Population Membrane Permeable-Phenotype (%): 3%
  Population Mitochondria Different-Phenotype (%): 37%
  Population Mitotic Cells (%): 71%
  Population Normal (%): 92%
  Population Pyknosed Nuclei (%): 10%
  Population Tubulin-Different-Phenotype (%): 35%
  Total Cell Count: 48
[2]; [7]
  Population Apoptotic (%): 37%
  Population Fragmented Nuclei (%): 4%
  Population Healthy Nuclei (%): 86%
  Population Hoechst High Intensity Objects (%): 3%
  Population Membrane Permeable-Phenotype (%): 6%
  Population Mitochondria Different-Phenotype (%): 5%
  Population Mitotic Cells (%): 62%
  Population Normal (%): 96%
  Population Pyknosed Nuclei (%): 8%
  Population Tubulin-Different-Phenotype (%): 6%
  Total Cell Count: 230
[2]; [8]
  Population Apoptotic (%): 16%
  Population Fragmented Nuclei (%): 3%
  Population Healthy Nuclei (%): 84%
  Population Hoechst High Intensity Objects (%): 11%
  Population Membrane Permeable-Phenotype (%): 11%
  Population Mitochondria Different-Phenotype (%): 11%
  Population Mitotic Cells (%): 83%
  Population Normal (%): 88%
  Population Pyknosed Nuclei (%): 11%
  Population Tubulin-Different-Phenotype (%): 20%
  Total Cell Count: 78
[2]; [9]
  Population Apoptotic (%): 53%
  Population Fragmented Nuclei (%): 17%
  Population Healthy Nuclei (%): 61%
  Population Hoechst High Intensity Objects (%): 9%
  Population Membrane Permeable-Phenotype (%): 43%
  Population Mitochondria Different-Phenotype (%): 24%
  Population Mitotic Cells (%): 46%
  Population Normal (%): 90%
  Population Pyknosed Nuclei (%): 21%
  Population Tubulin-Different-Phenotype (%): 41%
  Total Cell Count: 189
[2]; [10]
  Population Apoptotic (%): 58%
  Population Fragmented Nuclei (%): 5%
  Population Healthy Nuclei (%): 78%
  Population Hoechst High Intensity Objects (%): 8%
  Population Membrane Permeable-Phenotype (%): 6%
  Population Mitochondria Different-Phenotype (%): 31%
  Population Mitotic Cells (%): 41%
  Population Normal (%): 91%
  Population Pyknosed Nuclei (%): 16%
  Population Tubulin-Different-Phenotype (%): 25%
  Total Cell Count: 59
[2]; [11]
  Population Apoptotic (%): 53%
  Population Fragmented Nuclei (%): 4%
  Population Healthy Nuclei (%): 89%
  Population Hoechst High Intensity Objects (%): 2%
  Population Membrane Permeable-Phenotype (%): 5%
  Population Mitochondria Different-Phenotype (%): 10%
  Population Mitotic Cells (%): 46%
  Population Normal (%): 97%
  Population Tubulin-Different-Phenotype (%): 8%
  Total Cell Count: 304
[2]; [12]
  Population Apoptotic (%): 20%
  Population Fragmented Nuclei (%): 1%
  Population Healthy Nuclei (%): 93%
  Population Hoechst High Intensity Objects (%): 8%
  Population Membrane Permeable-Phenotype (%): 8%
  Population Mitochondria Different-Phenotype (%): 12%
  Population Mitotic Cells (%): 80%
  Population Normal (%): 91%
  Population Pyknosed Nuclei (%): 5%
  Population Tubulin-Different-Phenotype (%): 19%
  Total Cell Count: 113
[2]; [13]
  Population Apoptotic (%): 72%
  Population Fragmented Nuclei (%): 13%
  Population Healthy Nuclei (%): 67%
  Population Hoechst High Intensity Objects (%): 6%
  Population Membrane Permeable-Phenotype (%): 42%
  Population Mitochondria Different-Phenotype (%): 18%
  Population Mitotic Cells (%): 27%
  Population Normal (%): 93%
  Population Pyknosed Nuclei (%): 19%
  Population Tubulin-Different-Phenotype (%): 38%
  Total Cell Count: 260
[2]; [14]
  Population Apoptotic (%): 45%
  Population Fragmented Nuclei (%): 4%
  Population Healthy Nuclei (%): 85%
  Population Hoechst High Intensity Objects (%): 3%
  Population Membrane Permeable-Phenotype (%): 11%
  Population Mitochondria Different-Phenotype (%): 14%
  Population Mitotic Cells (%): 54%
  Population Normal (%): 96%
  Population Pyknosed Nuclei (%): 11%
  Population Tubulin-Different-Phenotype (%): 22%
  Total Cell Count: 101
